# PAFAH1B2 inh – blocks human PAF acetylhydrolase 1b catalytic subunit 2 | P68402 | recombinant PAFAH1B2, FP-rhodamine activity probe, fluorescence polarization | inhibition, % at 3.39 µM | actives 1.2% (n = 340,000) | AID 492953;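 active means inhibition above the mean of all tested compounds plus 3 SD, cut at about 24% in these data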;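 further: 0% = enzyme with DMSO and 100% = wells lacking PAFAH1B2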
# PAFAH1B3 inh – inhibitors of human PAFAH1B3; recombinant PAFAH1B3, FP-rhodamine probe, fluorescence polarization; inhibition, % at 3.39 µM; actives 0.28% (n = 340,000); Q15102;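 active means inhibition above the screen-wide average of all tested compounds plus 3 SD, cut at about 25% in these data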;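 further: 0% = enzyme with DMSO only and 100% = wells lacking PAFAH1B3 protein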
# mABHD4 FP – inhibits mouse alpha/beta hydrolase domain 4; inhibition, % at 8.92 µM; actives 0.54% (n = 370,000); purified mABHD4, FP-Rh probe fluorescence polarization; Q8VD66;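 active means inhibition exceeding the mean over every tested compound plus 3 SD, cut at about 30% in these data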;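 further: 0% = plate median of compound wells and 100% = S159A mutant with DMSO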
#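 Test system: mABHD4 protein; Read-out basis: % inhibition; Incubation: 45 min + 60 min at 25 °C; Repeats: single replicate; Technique: fluorescence polarization with parallel and perpendicular emission, 525/598 nm; Compound: 8.92 µM, single dose; Benchmarks: full inhibition S159A mutant plus DMSO, zero as sample-well median.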
# PAFAH2 inh – PAFAH2 (human) inhibition. Q99487. recombinant PAFAH2, FP-rhodamine activity probe, fluorescence polarization. inhibition, % at 3.39 µM. actives 0.99% (n = 340,000);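 active means inhibition above the mean over all tested compounds plus 3 SD, cut at about 30% in these data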;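 further: inhibitors block probe labeling of enzyme so polarization drops; 0% = enzyme with DMSO and 100% = wells lacking PAFAH2 protein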
# pPAFAH inh – inhibitors of human plasma PAF acetylhydrolase (pPAFAH) | recombinant pPAFAH, FP-rhodamine probe fluorescence polarization | AID 463082 | actives 1.5% (n = 330,000) | inhibition, % at 3.39 µM | Q13093;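 active means inhibition above the mean inhibition across the screen plus 3 SD, cut at about 25% in these data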;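 further: inhibitors block binding of the rhodamine activity-based probe so polarization drops; 0% = enzyme with DMSO and 100% = wells lacking pPAFAH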
# Target sequence (Q13093 whole entry, looked up): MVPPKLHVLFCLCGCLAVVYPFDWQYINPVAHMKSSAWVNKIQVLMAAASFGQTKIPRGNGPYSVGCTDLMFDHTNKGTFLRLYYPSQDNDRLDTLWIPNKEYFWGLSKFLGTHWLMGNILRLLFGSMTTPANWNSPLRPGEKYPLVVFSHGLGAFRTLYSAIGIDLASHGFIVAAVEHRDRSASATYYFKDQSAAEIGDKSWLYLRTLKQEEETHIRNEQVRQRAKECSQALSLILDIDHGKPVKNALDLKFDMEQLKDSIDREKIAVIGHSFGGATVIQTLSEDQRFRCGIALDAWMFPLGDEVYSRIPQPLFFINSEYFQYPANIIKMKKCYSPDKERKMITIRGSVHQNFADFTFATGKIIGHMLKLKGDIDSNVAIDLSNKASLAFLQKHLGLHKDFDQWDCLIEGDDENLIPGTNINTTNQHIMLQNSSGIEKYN
# HTRA1 inhibitor – inhibitors of human serine peptidase HTRA1. Q92743. recombinant HTRA1, FP-rhodamine activity-based probe, fluorescence polarization. inhibition, % at 5.96 µM. actives 0.5% (n = 340,000). AID 504803; in the data active means inhibition above about 36%;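 further: 0% = enzyme with DMSO and 100% = wells lacking enzyme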
# An asterisk follows results filed as active; / = not tested or not shown; ! = not confirmed by another sample. Hits are enriched below; roughly 2.8% of the tested compounds scored in any of these assays.
SMILES,PAFAH1B2 inh,PAFAH1B3 inh,mABHD4 FP,PAFAH2 inh,pPAFAH inh,HTRA1 inhibitor
O=C(Nc1ccc2nc(-c3ccco3)c(-c3ccco3)nc2c1)NC1CC1,21,36*,/,35*,/,51*
O=C(COC(=O)CCNS(=O)(=O)c1ccccc1F)Nc1nnc(-c2ccccc2)o1,1,11,-1,10,33*,-1
O=c1cc(-c2ccccc2)nc(SCc2ccc(Cl)cc2)[nH]1,24*,5,-3,5,2,-5
COc1ccccc1CNC(=O)CSc1ccsc1[N+](=O)[O-],-4,-1,4,7,5,2
CCCC1CCC2(CC1)CCC2OC(=S)Nc1ccc(Br)cc1 (stereo not drawn),/,/,-14,/,/,/
COc1ccc(CCn2c(O)c(C=Nc3cccc(F)c3)c(=O)[nH]c2=O)cc1OC,/,/,1,/,1,/
Cc1ccc(NC(=O)c2ccc(Cl)c(S(=O)(=O)N3CCc4ccccc43)c2)nc1,-10,-9,-22,-13,/,-62
Nn1c(SCC(=O)Nc2ccc(OCc3ccccc3)cc2)nnc1-c1cc(-c2ccc(Cl)cc2)n[nH]1,/,/,-3,/,/,/
CC(=O)CC[C@H]1CC[C@]2(CCCN(C(=O)C(C)(C)C)C2)O1,/,/,8,/,/,/
Cc1cc(C)c(S(=O)(=O)NCc2cccnc2)cc1C,4,10,4,4,9,7
O=C(C=C1SCCS1)/C=C/c1ccco1,4,8,8,8,25*,-3
O=c1[nH]c2c(s1)C(c1ccco1)C1C3CCC(C3)C1S2 (stereo not drawn),57*,0,15,12,4,-10
Fc1cccc2sc(Nc3nnc(-c4ccccc4)o3)nc12,12,1,-1,33*,25*,5
COC(=O)c1ccccc1S(=O)(=O)NNC(=O)C12CC3CC(CC(C3)C1)C2,24*,11,3,80*,6,1
CC(C)c1ccc(N2C(=O)CC(Sc3nc4ccccc4o3)C2=O)cc1 (stereo not drawn),26*,10,-2,-8,5,-22
COc1ccccc1NC(=O)c1c([N+](=O)[O-])c(C(C)(C)C)nn1C,1,-3,-8,5,31*,6
Cn1nnnc1Sc1ncnc2scc(-c3ccc(F)cc3)c12,-7,1,2,-15,29*,-21
O=S(=O)(c1ccc(Cl)cc1)N1CCN(CCc2ccccc2)CC1,28*,13,-4,1,-10,-2
CCOc1ccc(N=Nc2c(=O)[nH]n3c(=O)c4c([nH]c23)CCCC4)cc1,7,6,8,9,7,2
CCN(CC(=O)Nc1c(F)cccc1F)C(=O)c1ccc(N2CCCC2)c([N+](=O)[O-])c1,1,4,-1,0,-1,-6
O=S(=O)(Nc1ccc(Cc2ccncc2)cc1)c1ccc(Cl)s1,12,4,-1,5,13,-6
CCOC(=O)N(C)[C@H]1C[C@H]2c3[nH]c4cccc(-c5cccc(F)c5)c4c3CCN2C(=O)[C@H]1[C@H](C)O,/,/,-2,/,/,/
COC(=O)CN1CCN(C(=O)c2csc(N3CCOCC3)n2)CC1,/,/,-3,/,/,/
CCC(C)N1C(=O)/C(=C/c2c(NCCCOC(C)C)nc3c(C)cccn3c2=O)SC1=S (stereo not drawn),34*,38*,-8,52*,0,-6
COc1ccccc1NC(=O)COC(=O)C1CC1,3,5,-1,18,5,-9
SMILES,PAFAH1B2 inh,PAFAH1B3 inh,mABHD4 FP,PAFAH2 inh,pPAFAH inh,HTRA1 inhibitor
C=C1C(=O)[C@]23C[C@H]1CC[C@H]2[C@]1(C)CCC[C@@](C)(C(=O)OC)[C@H]1C[C@@H]3O,/,/,-2,/,/,/
Cc1ccc(S(=O)(=O)N(C)C)cc1NC(=O)COC(=O)CCC1CCCCC1,1,8,-1,21,33*,-10
O=C(Nc1ccc(F)cc1)OCCN1CCCC12CCC(c1ccccc1)CC2 (stereo not drawn),/,/,-10,/,/,/
C=CCN1C(=O)[C@@H](CC(=O)NCCCOC)[C@]2(C(=O)OCC)CCCCC/C=C/12,/,/,-3,/,/,/
C[C@H](CO)N1C[C@H](C)[C@@H](CN(C)C(=O)Nc2ccc(C(F)(F)F)cc2)Oc2c(NC(=O)Nc3ccc(C(F)(F)F)cc3)cccc2C1=O,51*,-41,-83,-51,-15,-111
CCOc1ccccc1C(=O)Nc1ccc2nc(N3CCN(c4ncccn4)CC3)cc(C)c2c1,/,/,/,/,9,/
O=C(OCC(=O)N1CCOCC1)c1ccc2c(c1)OCCO2,-2,2,-5,3,0,3
CC(C)NC(=O)Cn1c(-c2cncs2)nc2ccccc21,/,/,-3,/,/,/
Cc1ccc(-n2cccc2C(=O)NS(=O)(=O)c2ccc(C)cc2)cc1,28*,0,-4,-4,1,-3
Cc1ccc(OCCC(=O)OCC(=O)NC2CCCC(C)C2C)cc1 (stereo not drawn),34*,5,5,-3,22,-4
O=C(COC(=O)/C=C/c1ccccc1)NCCNC(=O)COC(=O)/C=C/c1ccccc1,1,2,2,-1,-8,-5
O=C(COC(=O)CCS(=O)(=O)c1ccc(Cl)cc1)NCCc1ccc(Cl)cc1Cl,26*,-5,1,-3,3,5
CC(C)(C)c1cc(OC(=O)C2CCCC2)ccc1O,92*,13,-12,4,-3,-9
COC(=O)[C@]12C[C@H](CC(=O)NCc3ccccc3)C(=O)N(Cc3ccc4c(c3)OCO4)C1=C[C@H](C(C)C)O[C@@H]2C1CC1,/,/,-3,/,/,/
COc1cc2cc(C(C)(C)O)oc(=O)c2cc1OC,11,9,5,-13,33*,1
CC(C)(C)Cc1nnc(NS(=O)(=O)c2ccc(F)cc2)s1,31*,9,-5,4,9,0
Cc1ccc(Cl)cc1NC1=C/C(=N\S(=O)(=O)c2cccs2)c2ccccc2C1=O,28*!,58*,22,31*,25*,40*!
Cc1cccc(-c2nnc(SCC(=O)Nc3ccc(-c4nc5ccc(C)cc5s4)cc3)n2Cc2ccco2)c1,/,/,-22,/,/,/
CN1CCN(S(=O)(=O)c2ccc(Sc3nnc(-c4cccs4)n3-c3ccccc3)nc2)CC1,33*,0,9,-1,4,-1
O=C1NC[C@H](c2ccccc2)OC(=O)[C@H](Cc2ccc(F)cc2)C/C=C\C[C@H]1CC(=O)N(CCO)Cc1ccccc1,51*,12,-4,-6,12,-14
Nc1cc2sc(-c3ccc(C(=O)O)cc3)nc2cc1Cl,3,6,20,4,8,4
Cc1ccc(-c2nc3ncccn3c2NC(=O)c2cccc(C)c2)cc1,/,/,10,/,/,/

# Source: PubChem
